Published values collected from several papers.
Each line is one published result; the experiments were not run side by side.
Target: Serine/threonine-protein kinase NIM1 (NIM1K, Homo sapiens, UniProt Q8IY84)

Structure (SMILES)	read-out	technique	concentration	remaining binding
Cc1cc(-n2nc(Cc3cc(F)cc(C(F)(F)F)c3)nc2C)ccc1C(N)=O	cell-free assay	competition with immobilised ligand	1 µM	100%
c1cnn2ncc(-c3ccnc(N4CCC45COC5)n3)c2c1	binding		1 µM	61%
CO[C@@H](C)c1c(Nc2ccc([C@H](N(C)C(=O)C3CCS(=O)(=O)CC3)C(F)(F)F)cc2)cnc2cc(Cl)nn12	cell-free assay	competition with immobilised ligand	1 µM	79%
C[C@@H]1CCN(c2nccc(-c3cnn4ncccc34)n2)C1	binding		1 µM	87%
COc1cccc(CNC(=O)c2nc3scc(COCc4ccc(C(=O)O)cc4)c3c(=O)[nH]2)c1	cell-free assay	competition with immobilised ligand	1 µM	100%
CN(CCCC(F)(F)F)c1nccc(-c2cnn3ncccc23)n1	binding		1 µM	100%
C[C@@H]1CN(c2cc(-c3nn(C)c4ccc(OC5(C)CC5)cc34)ncn2)C[C@H](C)O1	cell-free assay	competition with immobilised ligand	1 µM	74%
COc1ccnn2ncc(-c3ccnc(N(C)C)n3)c12	binding		1 µM	100%
COc1cnc(Nc2cccc(S(N)(=O)=O)c2)nc1N1CCN(c2ccccc2)C(=O)C1	binding	competition with immobilised ligand	1 µM	87%
O=C(c1ccc(Nc2ncc(Cl)c(-c3cc4ccccc4s3)n2)cc1)N1CCC(N2CCCC2)CC1	binding	competition with immobilised ligand	1 µM	20%
CS(=O)(=O)c1cc(C2(NC(=O)c3cncc4c3cnn4-c3ccc(F)cc3)CC2)ccn1	cell-free assay	competition with immobilised ligand	1 µM	56%
COc1ncc2cc3ccccc3nc2c1C#N	cell-free assay	competition with immobilised ligand	5 µM	89%
O=C(Nc1c[nH]nc1C(=O)NC1CCNCC1)c1cc(F)cc(F)c1	binding	competition with immobilised ligand	1 µM	100%
F[C@@H]1CCN(c2nccc(-c3cnn4ncccc34)n2)C1	binding		1 µM	100%
O=C(NCCCN1CCOCC1)c1ccc(Nc2ncc(Cl)c(-c3ccc(Cl)s3)n2)cc1	binding	competition with immobilised ligand	1 µM	20%
CCC(=O)N[C@H]1CC[C@@H](C(=O)N(C)c2ccc(-c3nc4ccccc4o3)cc2)C1	cell-free assay	competition with immobilised ligand	1 µM	88%
CCN1CCN(Cc2ccc(C(=O)Nc3ccc(C)c(Oc4ccc5c(c4)CC(=O)N5)c3)cc2C(F)(F)F)CC1	binding	competition with immobilised ligand	1 µM	100%
O=C(Nc1cccnn1)N1CCC(=Cc2cccc(Oc3ccc(C(F)(F)F)cn3)c2)CC1	cell-free assay	competition with immobilised ligand	1 µM	100%
CN(C)c1nccc(-c2cnc3ncccn23)n1	binding		1 µM	67%
O=C(c1ccc(Nc2ncc(Cl)c(-c3ccc(Cl)s3)n2)cc1)N1CCC(N2CCCC2)CC1	binding	competition with immobilised ligand	1 µM	6.3%
N[C@@H]1CCN(c2nccc(-c3cnn4ncccc34)n2)C1	binding		1 µM	79%
C[C@@H](c1ccc(-n2cnc3c(N)ncnc32)cc1)N1CCc2nn(C)c(Cc3ccccc3)c2C1=O	binding	competition with immobilised ligand	0.1 µM	67%
